# Assay results published in ChEMBL document CHEMBL1153746, “Mansouramycins A-D, cytotoxic isoquinolinequinones from a marine streptomycete” (J Nat Prod, 2009).
# Columns and labels:
# [1] = Cytotoxicity against human 1218L cells after 4 days by propidium iodide assay; format: functional, cell-based; conditions: 96 h
# Method in brief: (§1)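 Monolayer cell proliferation assay across a panel of up to 36 human tumour lines covering 14 solid tumour types. Lines came either from patient tumours grown as subcutaneous xenografts in NMRI nu/nu mice or from culture collections (ATCC, NCI, DSMZ). Potency is given as IC50.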
# [2] = Cytotoxicity against human BXF T24 cells after 4 days by propidium iodide assay; format: functional, cell-based; conditions: T-24, 96 h; method in brief: as §1
# [3] = Cytotoxicity against human 498NL cells after 4 days by propidium iodide assay; format: functional, cell-based; conditions: 96 h; method in brief: as §1
# SF-268 = test: Cytotoxicity against human SF268 cells after 4 days by propidium iodide assay; format: functional, cell-based; conditions: SF-268, 96 h; method in brief: as §1
# HCT-116 = test: Cytotoxicity against human HCT116 cells after 4 days by propidium iodide assay; format: functional, cell-based; conditions: HCT-116, 96 h; method in brief: as §1
# HT-29 = test: Cytotoxicity against human HT-29 cells after 4 days by propidium iodide assay; format: functional, cell-based; conditions: HT-29, 96 h; method in brief: as §1
# [4] = Cytotoxicity against human GXF251L cells after 4 days by propidium iodide assay; format: functional, cell-based; conditions: GXF 251L, 96 h; method in brief: as §1
# [5] = Cytotoxicity against human 536L cells after 4 days by propidium iodide assay; format: functional, cell-based; conditions: 96 h; method in brief: as §1
# [6] = Cytotoxicity against human 1121L cells after 4 days by propidium iodide assay; format: functional, cell-based; conditions: 96 h; method in brief: as §1
# [7] = Cytotoxicity against human 289L cells after 4 days by propidium iodide assay; format: functional, cell-based; conditions: 96 h; method in brief: as §1
# [8] = Cytotoxicity against human 526L cells after 4 days by propidium iodide assay; format: functional, cell-based; conditions: 96 h; method in brief: as §1
# [9] = Cytotoxicity against human LXFL 529L cells after 4 days by propidium iodide assay; format: functional, cell-based; conditions: 96 h; method in brief: as §1
# [10] = Cytotoxicity against human 629L cells after 4 days by propidium iodide assay; format: functional, cell-based; conditions: 96 h; method in brief: as §1
# NCI-H460 = test: Cytotoxicity against human H460 cells after 4 days by propidium iodide assay; format: functional, cell-based; conditions: NCI-H460, 96 h; method in brief: as §1
# [11] = Cytotoxicity against human MAXF 401NL cells after 4 days by propidium iodide assay; format: functional, cell-based; conditions: 96 h; method in brief: as §1
# MCF7 = test: Cytotoxicity against human MCF7 cells after 4 days by propidium iodide assay; format: functional, cell-based; conditions: MCF7, 96 h; method in brief: as §1
# [12] = Cytotoxicity against human 276L cells after 4 days by propidium iodide assay; format: functional, cell-based; conditions: 96 h; method in brief: as §1
# [13] = Cytotoxicity against human 394NL cells after 4 days by propidium iodide assay; format: functional, cell-based; conditions: 96 h; method in brief: as §1
# [14] = Cytotoxicity against human MEXF 462NL cells after 4 days by propidium iodide assay; format: functional, cell-based; conditions: 96 h; method in brief: as §1
# [15] = Cytotoxicity against human 514L cells after 4 days by propidium iodide assay; format: functional, cell-based; conditions: 96 h; method in brief: as §1
# [16] = Cytotoxicity against human 520L cells after 4 days by propidium iodide assay; format: functional, cell-based; conditions: 96 h; method in brief: as §1
# [17] = Cytotoxicity against human 1619L cells after 4 days by propidium iodide assay; format: functional, cell-based; conditions: 96 h; method in brief: as §1
# [18] = Cytotoxicity against human 899L cells after 4 days by propidium iodide assay; format: functional, cell-based; conditions: 96 h; method in brief: as §1
# OVCAR-3 = test: Cytotoxicity against human OVCAR-3 cells after 4 days by propidium iodide assay; format: functional, cell-based; conditions: OVCAR-3, 96 h; method in brief: as §1
# [19] = Cytotoxicity against human 1657L cells after 4 days by propidium iodide assay; format: functional, cell-based; conditions: 96 h; method in brief: as §1
# PANC-1 = test: Cytotoxicity against human PANC1 cells after 4 days by propidium iodide assay; format: functional, cell-based; conditions: PANC-1, 96 h; method in brief: as §1
# CWR22R = test: Cytotoxicity against human 22Rv1 cells after 4 days by propidium iodide assay; format: functional, cell-based; conditions: 22Rv1, 96 h; method in brief: as §1
# DU-145 = test: Cytotoxicity against human DU145 cells after 4 days by propidium iodide assay; format: functional, cell-based; conditions: DU-145, 96 h; method in brief: as §1
# LNCaP = test: Cytotoxicity against human LNCAP cells after 4 days by propidium iodide assay; format: functional, cell-based; conditions: 96 h; method in brief: as §1
# [20] = Cytotoxicity against human PC3M cells after 4 days by propidium iodide assay; format: functional, cell-based; conditions: PC-3M, 96 h; method in brief: as §1
# [21] = Cytotoxicity against human 1752L cells after 4 days by propidium iodide assay; format: functional, cell-based; conditions: 96 h; method in brief: as §1
# [22] = Cytotoxicity against human 1781L cells after 4 days by propidium iodide assay; format: functional, cell-based; conditions: 96 h; method in brief: as §1
# [23] = Cytotoxicity against human 393NL cells after 4 days by propidium iodide assay; format: functional, cell-based; conditions: 96 h; method in brief: as §1
# [24] = Cytotoxicity against human RXF 486L cells after 4 days by propidium iodide assay; format: functional, cell-based; conditions: 96 h; method in brief: as §1
# [25] = Cytotoxicity against human RXF 944L cells after 4 days by propidium iodide assay; format: functional, cell-based; conditions: 96 h; method in brief: as §1
# [26] = Cytotoxicity against human UXF 1138L cells after 4 days by propidium iodide assay; format: functional, cell-based; conditions: 96 h; method in brief: as §1
# Bacillus subtilis = test: Antibacterial activity against Bacillus subtilis at […] by agar diffusion test; format: functional
# Escherichia coli = test: Antibacterial activity against Escherichia coli at […] by agar diffusion test; format: functional
# Staphylococcus aureus = test: Antibacterial activity against Staphylococcus aureus at […] by agar diffusion test; format: functional
# [27] = tested on: Streptomyces viridochromogenes; test: Antibacterial activity against Streptomyces viridochromogenes at […] by agar diffusion test; format: functional
# Candida albicans = test: Antifungal activity against Candida albicans at […] by agar diffusion test; format: functional
# Rhizomucor miehei = test: Antifungal activity against Mucor miehei at […] by agar diffusion test; format: functional
# Chlorella vulgaris = test: Antialgal activity against Chlorella vulgaris at […] by agar diffusion test; format: functional
# Chlorella sorokiniana = test: Antialgal activity against Chlorella sorokiniana at […] by agar diffusion test; format: functional
# Desmodesmus subspicatus = test: Antialgal activity against Scenedesmus subspicatus at […] by agar diffusion test; format: functional
# [28] = in the assay text read “MTT assay” for “propidium iodide assay”
smiles,measurement,setting,value
CNC1=CC(=O)c2cc(C(=O)OC)ncc2C1=O,IC50,[1],134 nM
same,IC50,[2],8 nM
same,IC50,[3],130 nM
same,IC50,SF-268,8 nM
same,IC50,HCT-116,114 nM
same,IC50,HT-29,146 nM
same,IC50,[4],167 nM
same,IC50,[5],146 nM
same,IC50,[6],150 nM
same,IC50,[7],130 nM
same,IC50,[8],110 nM
same,IC50,[9],89 nM
same,IC50,[10],16 nM
same,IC50,NCI-H460,134 nM
same,IC50,[11],195 nM
same,IC50,MCF7,12 nM
same,IC50,[12],8 nM
same,IC50,[13],106 nM
same,IC50,[14],179 nM
same,IC50,[15],12 nM
same,IC50,[16],12 nM
same,IC50,[17],45 nM
same,IC50,[18],134 nM
same,IC50,OVCAR-3,12 nM
same,IC50,[19],61 nM
same,IC50,PANC-1,549 nM
same,IC50,CWR22R,671 nM
same,IC50,DU-145,992 nM
same,IC50,LNCaP,1430 nM
same,IC50,[20],215 nM
same,IC50,[21],130 nM
same,IC50,[22],114 nM
same,IC50,[23],122 nM
same,IC50,[24],1650 nM
same,IC50,[25],20 nM
same,IC50,[26],12 nM
CNC1=CC(=O)c2c(cnc(C)c2C)C1=O [MANSOURAMYCIN A],diameter of the inhibition zone (DIZ),Bacillus subtilis,10 mm
same,diameter of the inhibition zone (DIZ),Escherichia coli,10 mm
same,diameter of the inhibition zone (DIZ),Staphylococcus aureus,12 mm
same,diameter of the inhibition zone (DIZ),[27],0 mm
same,diameter of the inhibition zone (DIZ),Candida albicans,0 mm
same,diameter of the inhibition zone (DIZ),Rhizomucor miehei,0 mm
same,diameter of the inhibition zone (DIZ),Chlorella vulgaris,22 mm
same,diameter of the inhibition zone (DIZ),Chlorella sorokiniana,17 mm
same,diameter of the inhibition zone (DIZ),Desmodesmus subspicatus,25 mm
same,IC50,[1],28200 nM
same,IC50,[2],12600 nM
same,IC50,[3],14400 nM
same,IC50,SF-268,14400 nM
same,IC50,HCT-116,9110 nM
same,IC50,HT-29,4630 nM
same,IC50,[4],31900 nM
same,IC50,[5],710 nM
same,IC50,[6],27100 nM
same,IC50,[7],19000 nM
same,IC50,[8],19000 nM
same,IC50,[9],12400 nM
same,IC50,[10],4100 nM
same,IC50,NCI-H460,7110 nM
same,IC50,[11],47800 nM
same,IC50,MCF7,2340 nM
same,IC50,[12],2440 nM
same,IC50,[13],15600 nM
same,IC50,[14],49900 nM
same,IC50,[15],2600 nM
same,IC50,[16]; [28],5450 nM
same,IC50,[17]; [28],13200 nM
same,IC50,[18]; [28],34900 nM
same,IC50,OVCAR-3; [28],32300 nM
same,IC50,[19]; [28],26000 nM
same,IC50,PANC-1,26800 nM
same,IC50,CWR22R,21700 nM
same,IC50,DU-145,1250 nM
same,IC50,LNCaP,21700 nM
same,IC50,[20],32600 nM
same,IC50,[21],46300 nM
same,IC50,[22],16400 nM
same,IC50,[23],18600 nM
same,IC50,[24],59100 nM
same,IC50,[25],18100 nM
same,IC50,[26]; [28],18000 nM
O=S(=O)(O)O.Oc1cccc2cccnc12 [QUINOSOL],diameter of the inhibition zone (DIZ),Bacillus subtilis,15 mm
same,diameter of the inhibition zone (DIZ),Escherichia coli,15 mm
same,diameter of the inhibition zone (DIZ),Staphylococcus aureus,20 mm
same,diameter of the inhibition zone (DIZ),[27],0 mm
same,diameter of the inhibition zone (DIZ),Candida albicans,11 mm
same,diameter of the inhibition zone (DIZ),Rhizomucor miehei,30 mm
same,diameter of the inhibition zone (DIZ),Chlorella vulgaris,25 mm
same,diameter of the inhibition zone (DIZ),Chlorella sorokiniana,28 mm
same,diameter of the inhibition zone (DIZ),Desmodesmus subspicatus,27 mm
